Data on three compounds can be found in ChEMBL document CHEMBL5252671, “Design, synthesis and evaluation of the anti-breast cancer activity of 1,3-oxazolo[4,5-d]pyrimidine and 1,3-oxazolo[5,4-d]pyrimidine derivatives” (2023).

Common to all, as to type: functional
For assay [1], the system named is MCF7. Briefly: Antiproliferative activity against human MCF7 cells assessed as inhibition of cell growth at 1 X 10^-5 M measured for 48 hrs by sulforhodamine B assay relative to control. To be noted: MCF7, 48 h, dose 1 10^-5M. The essentials: (§1)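 NCI one-dose screen. Cells were seeded at 5000-40000/well in RPMI 1640 with 5% FBS and 2 mM L-glutamine and preincubated 24 h at 37 °C in 5% CO2. Compound was added at 10⁻⁵ M for 48 h. Cells were then fixed with 10% TCA, stained with sulforhodamine B, washed with 1% acetic acid, solubilized in 10 mM Tris and read as OD at 510 nm.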
On the technique in general: In SRB staining, fixed cells bind dye roughly in proportion to their protein.

Assay [2] has as its system MDA-MB-231. Kind of assay: Antiproliferative activity against human MDA-MB-231 cells assessed as inhibition of cell growth at 1 X 10^-5 M measured for 48 hrs by sulforhodamine B assay relative to control. The settings on record: MDA-MB-231, 48 h, dose 1 10^-5M. The method in brief: as §1
The test system of assay [3] is Hs-578T. Briefly: Antiproliferative activity against human Hs-578T cells assessed as inhibition of cell growth at 1 X 10^-5 M measured for 48 hrs by sulforhodamine B assay relative to control. To be noted: dose 1 10^-5M. The essentials: as §1
Assay [4] has as its system BT-549. Kind of assay: Antiproliferative activity against human BT-549 cells assessed as inhibition of cell growth at 1 X 10^-5 M measured for 48 hrs by sulforhodamine B assay relative to control. The settings on record: BT-549, 48 h, dose 1 10^-5M. The essentials:
as §1

Assay [5] has as its system T47D. Briefly: Antiproliferative activity against human T47D cells assessed as inhibition of cell growth at 1 X 10^-5 M measured for 48 hrs by sulforhodamine B assay relative to control. To be noted: dose 1 10^-5M. The method in brief: as §1
In assay [6] the test system is MDA-MB-468. Kind of assay: Antiproliferative activity against human MDA-MB-468 cells assessed as inhibition of cell growth at 1 X 10^-5 M measured for 48 hrs by sulforhodamine B assay relative to control. The settings on record: MDA-MB-468, 48 h, dose 1 10^-5M. The essentials:
as §1

The subject of assay [7] is MCF7. Kind of assay: Anticancer activity against human MCF7 cells measured at 48 hrs. The method in brief:
(§2)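 NCI DTP five-dose screen on the breast subpanel: compound at 0.01, 0.1, 1, 10 and 100 μM for 48 h. Cell density read by sulforhodamine B (protein content). GI50, TGI and LC50 were derived from the T, T0 and C optical densities using the NCI formulas.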

Assay [8] deals with MDA-MB-231. Briefly: Anticancer activity against human MDA-MB-231 cells measured at 48 hrs. The method in brief:
as §2

Assay [9] deals with Hs-578T. Kind of assay: Anticancer activity against human Hs-578T cells measured at 48 hrs. The essentials:
as §2

In assay [10] the test system is BT-549. Kind of assay: Anticancer activity against human BT-549 cells measured at 48 hrs. The essentials: as §2
Assay [11] has as its system T47D. Briefly: Anticancer activity against human T47D cells measured at 48 hrs. The settings on record: for CC50: read-out: LC50 (the source's name). The essentials:
as §2

For assay [12], the system named is MDA-MB-468. Briefly: Anticancer activity against human MDA-MB-468 cells measured at 48 hrs. The essentials:
as §2

Bounds are passed on as bounds.

Consider `Cc1ccc(-c2nc(N3CCCNCC3)c3oc(-c4ccccc4)nc3n2)cc1`, for which the inhibition (commonly the relative decrease from the control value, in per cent) at 10 µM in assay [1] is 175%; in [2] it was 192%; in [3], 130%; in assay [4], 19%; in [5], 167%; in assay [6], 176%. Further, the GI50 (as a rule, the concentration giving 50% growth inhibition) came to 1.59 µM in assay [7]; 1.77 µM in [8]; 1.94 µM in assay [9]; 1.62 µM in assay [10]; 2.02 µM in assay [11]; 1.55 µM in assay [12]. Also, the LC50 (concentration giving 50% net cell kill) is 7.45 µM in [7] and 6.75 µM in assay [12]. Moreover, the TGI (usually the concentration at which net growth stops) came out at 3.44 µM in [7]; 3.27 µM in assay [8]; 4.22 µM in [9]; 3.14 µM in assay [10]; 4 µM in [11]; 3.24 µM in assay [12]. In assay [8], the LC50 (concentration killing 50% of starting cells) amounted to 6.06 µM. The same compound had an LC50 (50% lethal concentration) in assay [9] of 9.21 µM. The CC50 in assay [11] stood at 7.94 µM.

For the compound `Cc1ccc(-c2nc(N3CCCNCC3)c3oc(-c4ccc(C)cc4)nc3n2)cc1`, the inhibition at 10 µM was 165% in assay [1]; 179% in assay [2]; 0% in [3]; 10% in assay [4]; 146% in [5]; 95% in assay [6]. In addition, the GI50 in [7] turned out to be 1.85 µM; in assay [8], 1.69 µM; in assay [9] it was 12.6 µM; in assay [10], 16.3 µM; in assay [11], 1.94 µM; in assay [12], 1.96 µM. Further, the figures for the LC50 (concentration giving 50% net cell kill) in assay [7] and in [10] were 8.14 µM and 75.2 µM, respectively. For the same compound, the concentration for total growth inhibition (TGI) was 3.88 µM in assay [7]; 3.11 µM in [8]; 31.9 µM in [9]; 35 µM in assay [10]; 4.17 µM in assay [11]; 4.39 µM in [12]. This compound had an LC50 (concentration killing 50% of starting cells) in assay [8] of 5.73 µM. The LC50 (50% lethal concentration) in assay [9] was 80.9 µM. Further, the CC50 in assay [11] is 8.96 µM.

Take `Cc1ccc(-c2nc(N3CCNCC3)c3oc(-c4ccccc4)nc3n2)cc1`: the inhibition at 10 µM in assay [1] was found to be 175%; in assay [2], 179%; in assay [3], 72%; in assay [4], 15%; in [5] it was 158%; in [6] it was 131%. In addition, the GI50 came to 1.85 µM in assay [7]; 1.62 µM in assay [8]; 2.53 µM in assay [9]; 13.8 µM in assay [10]; 1.81 µM in [11]; 1.81 µM in assay [12]. Moreover, the LC50 (concentration giving 50% net cell kill) in [7] is 7.6 µM; in assay [10] it was 72.7 µM; in [12], 7.98 µM. In addition, the TGI in [7] worked out at 3.75 µM; in assay [8] it was 3.06 µM; in assay [9] it was 7.69 µM; in assay [10] it was 31.6 µM; in assay [11] it was 3.83 µM; in assay [12], 3.8 µM. Also, the LC50 (concentration killing 50% of starting cells) in [8] turned out to be 5.77 µM. Further, in assay [9], the LC50 (50% lethal concentration) is above 100 µM. Further, the CC50 in [11] amounted to 8.07 µM.
